The text below walks through data of ChEMBL document CHEMBL3259614, “Design, synthesis, and structure-activity relationship studies of novel fused heterocycles-linked triazoles with good activity and water solubility” (J Med Chem, 2014).

Converted amounts (≈) assume the structure as drawn.

For one assay, the system named is Candida parapsilosis. Briefly: Antimicrobial activity against Candida parapsilosis 22019 after 24 hrs by serial dilution method. Type of assay: functional. The note with it: Lodderomyces parapsilosis, 22019, 24 h. An outline of the steps:
(§1)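 Broth serial dilution MIC in 96-well plates following NCCLS/CLSI methods. Compounds were dissolved in DMSO and serially diluted in growth medium, with incubation at 35 °C. […] C. parapsilosis 22019 served as the quality-control strain in each assay.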
For `C[C@@H](N1CCn2nc(-c3ccc(F)nc3)nc2C1)[C@](O)(Cn1cncn1)c1ccc(F)cc1F`, the lowest concentration to inhibit growth (MIC) was 0.0625 µg/mL (≈ 0.133 µM).
The same measure, in the same setting: to `C[C@@H](N1CCn2nc(-c3cncc(F)c3)nc2C1)[C@](O)(Cn1cncn1)c1ccc(F)cc1F` belongs 0.125 µg/mL (≈ 0.266 µM).
Regarding `C[C@@H](N1CCn2nc(-c3cncc(C#N)c3)nc2C1)[C@](O)(Cn1cncn1)c1ccc(F)cc1F`, inhibition of growth (MIC) required 0.25 µg/mL (≈ 0.524 µM).
Turning to `COc1ccc(-c2nc3n(n2)CCN([C@H](C)[C@](O)(Cn2cncn2)c2ccc(F)cc2F)C3)cn1`, the MIC (as a rule, the lowest concentration that inhibits growth of the organism) was 0.125 µg/mL (≈ 0.259 µM).
The same measure, in the same setting: to `Cc1ncc(-c2nc3n(n2)CCN([C@H](C)[C@](O)(Cn2cncn2)c2ccc(F)cc2F)C3)cn1` belongs 0.125 µg/mL (≈ 0.267 µM).
Same read-out and setting: to `COc1ncc(-c2nc3n(n2)CCN([C@H](C)[C@](O)(Cn2cncn2)c2ccc(F)cc2F)C3)cn1` belongs 0.25 µg/mL (≈ 0.517 µM); to `C[C@@H](N1CCc2nc(Br)sc2C1)[C@](O)(Cn1cncn1)c1ccc(F)cc1F`, 1 µg/mL (≈ 2.13 µM).

The next assay concerns Aspergillus fumigatus. Put plainly: Antimicrobial activity against Aspergillus fumigatus 7544 after 48 hrs by serial dilution method. The assay is classed as functional. The note with it: Aspergillus fumigatus, 7544, 48 h. In a few lines:
as §1
In turn, `C[C@@H](N1CCn2nc(-c3ccc(F)nc3)nc2C1)[C@](O)(Cn1cncn1)c1ccc(F)cc1F` showed an MIC of 2 µg/mL (≈ 4.25 µM).
The same measure, in the same setting: to `C[C@@H](N1CCn2nc(-c3cncc(F)c3)nc2C1)[C@](O)(Cn1cncn1)c1ccc(F)cc1F` belongs 32 µg/mL (≈ 68 µM); to `C[C@@H](N1CCn2nc(-c3cncc(C#N)c3)nc2C1)[C@](O)(Cn1cncn1)c1ccc(F)cc1F`, 64 µg/mL (≈ 134 µM); to `COc1ccc(-c2nc3n(n2)CCN([C@H](C)[C@](O)(Cn2cncn2)c2ccc(F)cc2F)C3)cn1`, 32 µg/mL (≈ 66.3 µM).
As to `Cc1ncc(-c2nc3n(n2)CCN([C@H](C)[C@](O)(Cn2cncn2)c2ccc(F)cc2F)C3)cn1`, the MIC amounted to 32 µg/mL (≈ 68.5 µM).
The same measure, in the same setting: next, `COc1ncc(-c2nc3n(n2)CCN([C@H](C)[C@](O)(Cn2cncn2)c2ccc(F)cc2F)C3)cn1`: 32 µg/mL (≈ 66.2 µM); `C[C@@H](N1CCc2nc(Br)sc2C1)[C@](O)(Cn1cncn1)c1ccc(F)cc1F`: 32 µg/mL (≈ 68 µM).

For a further assay, the system named is Cryptococcus neoformans. Put plainly: Antimicrobial activity against Cryptococcus neoformans 32609 after 72 hrs by serial dilution method. The assay is classed as functional. The settings on record: Cryptococcus neoformans, 32609, 72 h. In a few lines: as §1
`C[C@@H](N1CCn2nc(-c3ccc(F)nc3)nc2C1)[C@](O)(Cn1cncn1)c1ccc(F)cc1F`: the MIC amounted to 0.0312 µg/mL (≈ 0.0664 µM).
On the same count and under the same terms, to `C[C@@H](N1CCn2nc(-c3cncc(F)c3)nc2C1)[C@](O)(Cn1cncn1)c1ccc(F)cc1F` belongs 0.125 µg/mL (≈ 0.266 µM); to `C[C@@H](N1CCn2nc(-c3cncc(C#N)c3)nc2C1)[C@](O)(Cn1cncn1)c1ccc(F)cc1F`, 0.125 µg/mL (≈ 0.262 µM); to `COc1ccc(-c2nc3n(n2)CCN([C@H](C)[C@](O)(Cn2cncn2)c2ccc(F)cc2F)C3)cn1`, 0.25 µg/mL (≈ 0.518 µM).
Compound `Cc1ncc(-c2nc3n(n2)CCN([C@H](C)[C@](O)(Cn2cncn2)c2ccc(F)cc2F)C3)cn1` gave an MIC of 0.125 µg/mL (≈ 0.267 µM).
On the same count and under the same terms, next, `COc1ncc(-c2nc3n(n2)CCN([C@H](C)[C@](O)(Cn2cncn2)c2ccc(F)cc2F)C3)cn1`: 0.5 µg/mL (≈ 1.03 µM).
On the same count and under the same terms, to `C[C@@H](N1CCc2nc(Br)sc2C1)[C@](O)(Cn1cncn1)c1ccc(F)cc1F` belongs 0.5 µg/mL (≈ 1.06 µM).

A further assay concerns Candida albicans. Put plainly: Antimicrobial activity against Candida albicans SC5314 after 24 hrs by serial dilution method. The assay is classed as functional. The note with it: SC5314, 24 h. In a few lines: as §1
Regarding `C[C@@H](N1CCn2nc(-c3ccc(F)nc3)nc2C1)[C@](O)(Cn1cncn1)c1ccc(F)cc1F`, the minimal inhibitory concentration (MIC) worked out at 0.0156 µg/mL (≈ 0.0332 µM).
Same read-out and setting: to `C[C@@H](N1CCn2nc(-c3cncc(F)c3)nc2C1)[C@](O)(Cn1cncn1)c1ccc(F)cc1F` belongs 0.125 µg/mL (≈ 0.266 µM); to `C[C@@H](N1CCn2nc(-c3cncc(C#N)c3)nc2C1)[C@](O)(Cn1cncn1)c1ccc(F)cc1F`, 0.125 µg/mL (≈ 0.262 µM); to `COc1ccc(-c2nc3n(n2)CCN([C@H](C)[C@](O)(Cn2cncn2)c2ccc(F)cc2F)C3)cn1`, 0.0625 µg/mL (≈ 0.13 µM).
On to `Cc1ncc(-c2nc3n(n2)CCN([C@H](C)[C@](O)(Cn2cncn2)c2ccc(F)cc2F)C3)cn1`, for which the minimal inhibitory concentration (MIC) is 0.0625 µg/mL (≈ 0.134 µM).
For the compound `COc1ncc(-c2nc3n(n2)CCN([C@H](C)[C@](O)(Cn2cncn2)c2ccc(F)cc2F)C3)cn1`, the MIC turned out to be 0.0625 µg/mL (≈ 0.129 µM).
The same measure, in the same setting: to `C[C@@H](N1CCc2nc(Br)sc2C1)[C@](O)(Cn1cncn1)c1ccc(F)cc1F` belongs 1 µg/mL (≈ 2.13 µM).

In another assay the test system is Candida albicans. Put plainly: Antimicrobial activity against Candida albicans Y0109 after 24 hrs by serial dilution method. The assay is classed as functional. The note with it: Y0109, 24 h. In a few lines:
as §1
Turning to `C[C@@H](N1CCn2nc(-c3ccc(F)nc3)nc2C1)[C@](O)(Cn1cncn1)c1ccc(F)cc1F`, the MIC came to 0.0625 µg/mL (≈ 0.133 µM).
Same read-out and setting: to `C[C@@H](N1CCn2nc(-c3cncc(F)c3)nc2C1)[C@](O)(Cn1cncn1)c1ccc(F)cc1F` belongs 0.125 µg/mL (≈ 0.266 µM); to `C[C@@H](N1CCn2nc(-c3cncc(C#N)c3)nc2C1)[C@](O)(Cn1cncn1)c1ccc(F)cc1F`, 0.125 µg/mL (≈ 0.262 µM); to `COc1ccc(-c2nc3n(n2)CCN([C@H](C)[C@](O)(Cn2cncn2)c2ccc(F)cc2F)C3)cn1`, 0.125 µg/mL (≈ 0.259 µM).
On the same count and under the same terms, next, `Cc1ncc(-c2nc3n(n2)CCN([C@H](C)[C@](O)(Cn2cncn2)c2ccc(F)cc2F)C3)cn1`: 0.125 µg/mL (≈ 0.267 µM); `COc1ncc(-c2nc3n(n2)CCN([C@H](C)[C@](O)(Cn2cncn2)c2ccc(F)cc2F)C3)cn1`: 0.125 µg/mL (≈ 0.259 µM); `C[C@@H](N1CCc2nc(Br)sc2C1)[C@](O)(Cn1cncn1)c1ccc(F)cc1F`: 1 µg/mL (≈ 2.13 µM).

The next assay concerns Nakaseomyces glabratus. Briefly: Antimicrobial activity against Candida glabrata 537 after 24 hrs by serial dilution method. The assay is classed as functional. The settings on record: Nakaseomyces glabratus, 537, 24 h. In a few lines: as §1
`C[C@@H](N1CCn2nc(-c3ccc(F)nc3)nc2C1)[C@](O)(Cn1cncn1)c1ccc(F)cc1F` registered an MIC of 0.0312 µg/mL (≈ 0.0664 µM).
Same read-out and setting: next, `C[C@@H](N1CCn2nc(-c3cncc(F)c3)nc2C1)[C@](O)(Cn1cncn1)c1ccc(F)cc1F`: 1 µg/mL (≈ 2.13 µM).
The same measure, in the same setting: to `C[C@@H](N1CCn2nc(-c3cncc(C#N)c3)nc2C1)[C@](O)(Cn1cncn1)c1ccc(F)cc1F` belongs 1 µg/mL (≈ 2.09 µM).
On the same count and under the same terms, next, `COc1ccc(-c2nc3n(n2)CCN([C@H](C)[C@](O)(Cn2cncn2)c2ccc(F)cc2F)C3)cn1`: 0.5 µg/mL (≈ 1.04 µM); `Cc1ncc(-c2nc3n(n2)CCN([C@H](C)[C@](O)(Cn2cncn2)c2ccc(F)cc2F)C3)cn1`: 0.25 µg/mL (≈ 0.535 µM).
Compound `COc1ncc(-c2nc3n(n2)CCN([C@H](C)[C@](O)(Cn2cncn2)c2ccc(F)cc2F)C3)cn1` yielded an MIC of 0.25 µg/mL (≈ 0.517 µM).
Take `C[C@@H](N1CCc2nc(Br)sc2C1)[C@](O)(Cn1cncn1)c1ccc(F)cc1F`: the MIC was 1 µg/mL (≈ 2.13 µM). Against the preceding compound, the MIC is about 4-fold higher.
